# Results: publication PMC9988221 (Journal of Clinical Psychopharmacology, 2023)
# Read-outs that look alike come from different tables or passages of the source. Marks after values point to notes of the source that are not given here.
# Legend:
# [1] = format: in vivo, human; settings: for AUC(0-t) / AUC(0-inf) / Cmax / half-life: male, human; for AUC(0-t) / AUC(0-inf) / Cmax / Cmax, gMean / half-life / AUC0–tz, gMean: plasma; for AUC(0-t): AUC0–tz; for AUC(0-inf): AUC0–∞; for AUC0–tz, Adjusted gMean Ratio (90% CI) / Cmax, Adjusted gMean Ratio (90% CI): probe drug + steady-state BI 425809 25 mg vs probe drug only
# [2] = target: P-gp (Homo sapiens, UniProt P08183); format: in vitro ADME; settings: Caco-2 cell monolayer; zosuquidar 1 μM, BI 425809 1-100 μM
# Summary of the method: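 Bidirectional Caco-2 monolayer transport in HBSS with 15 mM HEPES, pH 7.4, after 30 min equilibration. [³H]digoxin (1 μM) went in the donor side, and test compound (1–100 μM) or zosuquidar (1 μM) on both sides. After 30 min preincubation, sampling ran to 90 min and was read by scintillation counting. Papp gave the B-to-A/A-to-B efflux ratio, and IC50 with slope factor came from nonlinear regression of efflux ratio against inhibitor concentration.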
# [3] = +BI 425809 25 mg at steady state
# [4] = gMean, Probe Drug + BI 425809 25 mg once daily at steady state, healthy males
# [5] = gMean, Probe Drug Only, healthy males
# [6] = arithmetic mean (SD), +BI 425809 25 mg at steady state
# [7] = Probe Drug + BI 425809 25 mg once daily at steady state, healthy males
# [8] = probe drug alone (cocktail or digoxin alone)
# Sequence of P-gp (P08183 whole entry): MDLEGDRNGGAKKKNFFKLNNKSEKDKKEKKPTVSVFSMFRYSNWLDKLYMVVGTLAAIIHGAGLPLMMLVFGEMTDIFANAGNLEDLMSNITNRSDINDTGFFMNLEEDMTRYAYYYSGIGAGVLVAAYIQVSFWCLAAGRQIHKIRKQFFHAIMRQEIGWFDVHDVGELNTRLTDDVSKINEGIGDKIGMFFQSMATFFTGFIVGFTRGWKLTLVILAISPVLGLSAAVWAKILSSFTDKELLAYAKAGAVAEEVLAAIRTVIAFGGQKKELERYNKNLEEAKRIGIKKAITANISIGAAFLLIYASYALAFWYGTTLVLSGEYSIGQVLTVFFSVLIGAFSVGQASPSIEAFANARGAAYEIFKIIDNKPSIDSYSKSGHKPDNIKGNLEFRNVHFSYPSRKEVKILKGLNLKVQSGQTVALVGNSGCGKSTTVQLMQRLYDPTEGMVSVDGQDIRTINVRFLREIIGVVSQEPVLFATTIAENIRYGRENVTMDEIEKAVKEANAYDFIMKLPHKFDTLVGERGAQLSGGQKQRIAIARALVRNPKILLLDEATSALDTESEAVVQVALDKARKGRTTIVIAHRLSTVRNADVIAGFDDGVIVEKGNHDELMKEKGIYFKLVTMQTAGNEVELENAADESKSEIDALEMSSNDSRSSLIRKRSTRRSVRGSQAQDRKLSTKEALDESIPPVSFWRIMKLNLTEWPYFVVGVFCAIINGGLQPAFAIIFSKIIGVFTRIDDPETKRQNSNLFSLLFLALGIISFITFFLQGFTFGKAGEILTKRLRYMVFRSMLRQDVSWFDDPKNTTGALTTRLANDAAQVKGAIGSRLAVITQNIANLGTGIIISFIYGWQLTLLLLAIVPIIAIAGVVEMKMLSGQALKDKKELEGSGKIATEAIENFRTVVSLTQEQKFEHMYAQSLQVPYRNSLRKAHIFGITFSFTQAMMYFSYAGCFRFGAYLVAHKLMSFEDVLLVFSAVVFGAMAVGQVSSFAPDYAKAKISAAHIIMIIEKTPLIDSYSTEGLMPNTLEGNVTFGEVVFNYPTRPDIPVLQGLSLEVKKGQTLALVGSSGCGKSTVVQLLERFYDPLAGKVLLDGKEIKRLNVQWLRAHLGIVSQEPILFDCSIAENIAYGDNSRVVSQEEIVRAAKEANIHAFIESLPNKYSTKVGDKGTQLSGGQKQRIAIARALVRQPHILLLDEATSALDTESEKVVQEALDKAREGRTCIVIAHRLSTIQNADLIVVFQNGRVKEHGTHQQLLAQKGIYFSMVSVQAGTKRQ
SMILES,"AUC0–tz, arithmetic mean (SD) [1, 3]","AUC(0-t) [1, 4]","AUC(0-t) [1, 5]","AUC(0-inf) [1, 6]","Cmax [1, 6]","Cmax [1, 4]","Cmax [1, 5]","Cmax, gMean [1, 7]","Cmax, gMean ([1]; Probe Drug Only, healthy males)","AUC(0-t) [1, 6]","AUC0–tz, Adjusted gMean Ratio (90% CI) [1]","Cmax, Adjusted gMean Ratio (90% CI) [1]","Cmax, arithmetic mean (SD) [1, 8]","AUC0–∞, arithmetic mean (SD) [1, 3]","AUC0–tz, gMean [1, 7]","AUC0–tz, gMean ([1]; Probe Drug Only, healthy males)","AUC0–tz, arithmetic mean (SD) [1, 8]","AUC0–∞, arithmetic mean (SD) [1, 8]",other results
"COc1ccc2[nH]c([S+]([O-])Cc3ncc(C)c(OC)c3C)nc2c1 (centres unmarked) [Omeprazole, omeprazole]",604.0 (733.0) ng⋅h/mL,430 ng·h/mL,483 ng·h/mL,609 ng·h/mL,257 ng/mL,225 ng/mL,220 ng/mL,–,–,–,–,–,–,–,–,–,–,–,–
O[C@@H](COc1cccc2ncccc12)CN1CCN([C@@H]2c3ccccc3[C@@H]3[C@H](c4ccccc42)C3(F)F)CC1 [zosuquidar],–,–,–,–,–,–,–,–,–,–,–,–,–,–,–,–,–,–,effect on P-gp-mediated transcellular transport of digoxin (in words) [2]: inhibited
"C[C@H]1O[C@@H](O[C@H]2[C@@H](O)C[C@H](O[C@H]3[C@@H](O)C[C@H](O[C@H]4CC[C@@]5(C)[C@H](CC[C@@H]6[C@@H]5C[C@@H](O)[C@]5(C)[C@@H](C7=CC(=O)OC7)CC[C@]65O)C4)O[C@@H]3C)O[C@@H]2C)C[C@H](O)[C@@H]1O [Digoxin, digoxin]",–,9.5 ng·h/mL,9.7 ng·h/mL,20.1 ng·h/mL,–,–,–,1.1 ng/mL,1.1 ng/mL,10 ng·h/mL,97.9 (86.6–110.6) %,100.6 (86.9–116.5) %,1.1 (0.3) ng/mL,–,–,–,–,–,"Cmax, arithmetic mean (SD) [1, 3]: 1.1 (0.3) ng/mL; half-life ([1]; t1/2, arithmetic mean (SD), +BI 425809 25 mg at steady state): 54.2 h; adjusted gMean ratios for AUC0–tz and Cmax (in words) ([1]; presence vs absence of steady-state BI 425809): within ±4% of 100%"
CC(=O)C[C@@H](c1ccccc1)c1c(O)c2ccccc2oc1=O [S-warfarin],"15,600.0 (3590.0) ng⋅h/mL",–,–,–,–,–,–,553.7 ng/mL,–,–,–,–,–,"17,000.0 (3880.0) ng⋅h/mL","15,205.1 ng⋅h/mL","15,107.9 ng⋅h/mL","15,400.0 (3480.0) ng⋅h/mL","16,900.0 (3870.0) ng⋅h/mL",–
CC(=O)C[C@H](c1ccccc1)c1c(O)c2ccccc2oc1=O [R-warfarin],"23,000.0 (5360.0) ng⋅h/mL",–,–,–,–,–,–,541.8 ng/mL,525.0 ng/mL,–,–,–,–,"27,500.0 (7200.0) ng⋅h/mL","22,457.1 ng⋅h/mL","22,615.1 ng⋅h/mL","23,000.0 (4860.0) ng⋅h/mL","27,900.0 (6680.0) ng⋅h/mL",–
"Cc1ncc2n1-c1ccc(Cl)cc1C(c1ccccc1F)=NC2 [Midazolam, midazolam]",–,16.6 ng·h/mL,23.5 ng·h/mL,17.4 ng·h/mL,6.9 ng/mL,6.6 ng/mL,8.5 ng/mL,–,–,16.7 ng·h/mL,70.6 (63.9–78.1) %,77.6 (67.3–89.4) %,9.03 (3.3)* ng/mL,–,–,–,–,–,"decrease of the adjusted gMean ratio ([1]; BI 425809 25 mg once daily): 29.4%; half-life ([1]; t1/2, gMean (geometric coefficient of variation), on a background of steady-state BI 425809): 2.8 h; t1/2, gMean (geometric coefficient of variation) ([1]; midazolam alone): 3.3 [22.8] hours; AUC0–tz, Adjusted gMean Ratio (90% CI) ([1]; listed as midazolam): 70.6%; Cmax, Adjusted gMean Ratio (90% CI) ([1]; listed as midazolam): 77.6%"
